Test results as given in the EternaBench riboswitch data.

Tested on: MS2 coat protein
Test: apparent Kd, MS2 coat protein; higher = weaker binding; RNA-MaP array; FMN 200 µM where present
Outline: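 Two titrations, one without ligand and one with constant ligand, were run with SNAP-549-labelled MS2 coat protein from 0.7 or 1.5 nM, doubling to 3 µM. The targets were designs transcribed by stalled E. coli RNA polymerase on Illumina sequencing-chip clusters, in 100 mM Tris-HCl pH 7.5, 80 mM KCl, 4 mM MgCl2, BSA, DTT, yeast tRNA and Tween-20. The apparent Kd is the median of filtered per-cluster binding-curve fits, with green signal normalised to red-channel RNA signal and control-cluster median Fmax.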

[1] = designed as: OFF switch for flavin mononucleotide, no ligand
[2] = ligand present: flavin mononucleotide, designed as: OFF switch for flavin mononucleotide
[3] = designed as: ON switch for flavin mononucleotide, no ligand
[4] = ligand present: flavin mononucleotide, designed as: ON switch for flavin mononucleotide

Row | Sequence | apparent Kd [1] | apparent Kd [2] | apparent Kd [3] | apparent Kd [4]
1 | UGCAUGCUAGGAUAUACGAAACAUUAGGGUUCGUCGUAUGAACAUGAGGAUCACCCAUGUAGAAGGAGCGUGCU | 18.4 nM | 34.3 nM |  | 
2 | CGCUGCCACGCAGGAUAUGCAUUGGAUUCCAAUGCAGAAGGGCGAUUACAUGAGGAUCACCCAUGUGUUGGCAGUGAAGAAGAG |  |  | 1230 nM | 77.9 nM
3 | GGUGCGUUUGUGAGGAUAUGCUGGUCCUUGGUUCGGCAGAAGGCACAUGAGGAUCACCCAUGUGGUGUCGUUCC | 15 nM | 23.3 nM |  | 
4 | GUGGAACAUGAGGAUCACCCAUGUGAGGAUAUAGGUUUUUGGGAAAAACUAGGAGAAACUAGAAGGCGCAAGAA | 29.4 nM | 27.6 nM |  | 
5 | UUAAUUUUACAAGGAUAUCUAUUGUUAUUUCGACUUACAUGAGGAUCACCCAUGUUAAUAUAUUUAGAGAAGGUGUAUUUUCAG |  |  | 99.4 nM | 52.4 nM
6 | UGUCGGAGCAGAGGAUAUUACAUGAGGAUCACCCAUGUAUGUACCAAUAGCUGGAAACAGCAAUGUAAGAAGGCUGCUCCGACA | 6 nM | 24.7 nM |  | 
7 | UUCAAUCACAUAGGAUAUAGAAUAUUAUUUUUUUACAUGAGGAUCACCCAUGUUUUAUUGGGUUUCUAGAAGGAUGAGUUAUUA |  |  | 451 nM | 289 nM
8 | GAGUGUACGGAGGAUAUGUUAUACGAUGACCGAACAGAAGGCCGAACAUGAGGAUCACCCAUGUGUCUUCUAGG | 16 nM | 22.8 nM |  | 
9 | GCGUACAUAUCAGGAUAUCAUUGAAUGGAUUAACACAGUGAAUACAUGAGGAUCACCCAUGUGCUUGAGAAGGGAUUACUACGC | 11.1 nM | 10.4 nM |  | 
10 | CUGCUUCCCAGUAUGGGUAUUUAUACAGAAGGCCAGACACAUGAGGAUCACCCAUGUCAAGUAAUGGAGGAUAUGUUAUUGUCG |  |  | 10.9 nM | 4.97 nM
11 | AGUGCGUAUGUGAGGAUAUGCUGGUCCUUGGCUCGGCAGAAGGCACAUGAGGAUCACCCAUGUGGUGUCGUACG | 62.2 nM | 412 nM |  | 
12 | GUAUUAAAGAUCCAUUUAUACAACAUGAGGAUCACCCAUGUGCAGGAUAUCGUGUGUUUUUUAUUCGAGAAGGGCAAAUUCAUU | 37 nM | 85.2 nM |  | 
13 | GGUACUCAAAGAGUACCAAUACGAACAUGAGGAUCACCCAUGUAGGAUAUGCUACUCACAGAGUAGCAGAAGGACAUGUGCCUA | 20.8 nM | 136 nM |  | 
14 | UGUCGGAGCAGAGGAUAUUACAUGAGGAUCACCCAUGUAAGAACCAAUAGCUGGAAACAGCAAUGUAAGAAGGCUGCUCCGACA | 5.27 nM | 15.9 nM |  | 
15 | CGGCUGCUACGCCAGCUCGACGCACAGGAUAUGCUGUUACAUGAGGAUCACCCAUGUGGCCAAGAGCAGAAGGGUGAUUCGCGA |  |  | 33.6 nM | 35 nM
16 | AGUGUCAUCGAGAAGGCCUCAACAUGAGGAUCACCCAUGUUGCAAAAUGGGAGGAUAUCGCGCGUUAAAAUACGUUUCGUAGCA |  |  | 42.4 nM | 16.7 nM
17 | GGAUGACAAAGUCAUCCAUUACGAACAUGAGGAUCACCCAUGUAGGAUAUGCUACUCAAAGAGUAGCAGAAGGACAUGUGUCUU | 31.2 nM | 149 nM |  | 
18 | UCUUAUUGAGGAUAUACAUUAAUUUACAUGAGGAUCACCCAUGUUCUUCAAUGUAUAUAUGUAGAAGGCAGAAGAA | 18.5 nM | 42 nM |  | 
19 | AAACGGAUCCGCGGUUGAUGCUAACUAGAAGGGCAGGUCACAUGAGGAUCACCCAUGUAGUAUAUGUAGGAUAUAGGAAGCGUG |  |  | 140 nM | 26.9 nM
20 | CCAUAACAUGAGGAUCACCCAUGUCGACUAAAUCAAGGAUAUGGGAACGCGCAAGCAAAACCAGAAGGUGAGGUCC |  |  | 255 nM | 236 nM
